From ChEMBL document CHEMBL5331142, “Novel 1,4-Dihydropyridines as Specific Binders and Activators of SIRT3 Impair Cell Viability and Clonogenicity and Downregulate Hypoxia-Induced Targets in Cancer Cells” (J Med Chem, 2023) come the findings set out here.

Activity calls are given as the source filed them. The calls are words filed in the database; no cut-off is given here.

Data set [1] concerns MDA-MB-231. The experiment in a line: Downregulation of MMP2 gene expression in human MDA-MB-231 cells at 50 uM incubated for 48 hrs by qRT-PCR analysis. The class given is functional, cell-based. The method, boiled down:
(§1)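 MDA-MB-231 cells treated with 50 μM compound for 48 h under normoxia, DMSO vehicle control. qRT-PCR quantified by the 2(−ΔCt) method as fold of control, mean ± SEM. Three independent experiments.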
For orientation: Quantitative PCR measures a nucleic acid by following its amplification.

Data set [2] deals with T1, NAD-dependent protein deacetylase sirtuin-1 (Homo sapiens) (UniProt Q96EB6).
T1 sequence (whole entry): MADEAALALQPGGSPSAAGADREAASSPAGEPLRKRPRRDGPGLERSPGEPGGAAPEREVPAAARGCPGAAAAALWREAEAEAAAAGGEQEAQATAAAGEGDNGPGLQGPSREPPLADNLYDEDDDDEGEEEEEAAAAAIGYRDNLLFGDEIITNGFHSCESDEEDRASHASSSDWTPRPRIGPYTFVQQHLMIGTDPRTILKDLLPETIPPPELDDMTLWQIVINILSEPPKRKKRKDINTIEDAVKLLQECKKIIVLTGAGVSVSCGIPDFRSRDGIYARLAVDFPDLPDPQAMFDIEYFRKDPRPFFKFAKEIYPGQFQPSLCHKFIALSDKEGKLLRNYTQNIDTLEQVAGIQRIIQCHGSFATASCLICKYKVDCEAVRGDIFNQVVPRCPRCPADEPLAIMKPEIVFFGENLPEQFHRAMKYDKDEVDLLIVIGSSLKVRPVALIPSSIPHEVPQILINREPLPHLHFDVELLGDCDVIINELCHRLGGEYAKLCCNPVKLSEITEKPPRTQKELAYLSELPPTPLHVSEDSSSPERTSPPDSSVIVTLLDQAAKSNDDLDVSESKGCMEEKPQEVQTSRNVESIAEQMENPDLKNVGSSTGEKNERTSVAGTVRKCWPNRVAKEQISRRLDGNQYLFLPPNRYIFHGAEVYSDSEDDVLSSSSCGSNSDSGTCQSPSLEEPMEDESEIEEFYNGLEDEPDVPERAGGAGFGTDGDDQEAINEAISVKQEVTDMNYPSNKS
The experiment in a line: Activation of N-terminal his-tagged human SIRT1 expressed in Escherichia coli at 10 uM using p53-acK381 as substrate in presence of NAD+ by NADH oxidation-coupled enzymatic assay. The method, boiled down: (§2)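 Coupled PncA/GDH deacylation assay following NADPH oxidation to NADP+. 1.5 μM sirtuin, 50 μM substrate peptide, 100 μM NAD+, compound at 10 μM, 5% final DMSO. Isoform-specific physiological substrates: p53-acK381 (SIRT1), […] (SIRT2), ACS2-acK642 (SIRT3), CPS1-succK537 (SIRT5). Sirtuins expressed in E. coli, Ni-NTA purified, tag cleaved, then size-exclusion chromatography.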

In data set [3] the target is T2, NAD-dependent protein deacetylase sirtuin-3, mitochondrial (Homo sapiens) (UniProt Q9NTG7).
T2 sequence (whole entry): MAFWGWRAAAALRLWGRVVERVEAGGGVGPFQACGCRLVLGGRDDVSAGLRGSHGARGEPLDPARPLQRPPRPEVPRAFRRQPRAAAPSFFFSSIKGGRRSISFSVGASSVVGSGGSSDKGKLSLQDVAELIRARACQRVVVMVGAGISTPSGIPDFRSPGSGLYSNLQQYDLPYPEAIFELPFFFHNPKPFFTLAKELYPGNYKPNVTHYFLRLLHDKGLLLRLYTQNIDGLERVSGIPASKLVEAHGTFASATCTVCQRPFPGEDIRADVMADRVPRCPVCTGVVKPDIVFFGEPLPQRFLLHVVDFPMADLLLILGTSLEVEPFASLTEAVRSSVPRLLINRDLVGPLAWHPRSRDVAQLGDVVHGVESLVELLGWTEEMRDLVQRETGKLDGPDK
In words: Activation of N-terminal his-tagged human SIRT3 (114 to 380 residues) deacylation activity expressed in Escherichia coli at 10 uM using ACS2-acK642 as substrate in presence of NAD+ by NADH oxidation-coupled enzymatic assay. The conditions noted are these: filed as activator. The method, boiled down:
as §2

The next data set has as its system HaCaT. In words: Cytotoxicity against human HaCaT cells assessed as reduction in cell viability at 5 to 25 uM incubated for 24 to 48 hrs by trypan blue exclusion assay. The class given is toxicity, cell-based. The settings on record: dose lower 5 µM, time lower 24 hrs, dose upper 25 µM, time upper 48 hrs. In short, it runs like this: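 HaCaT keratinocytes in DMEM with 10% FBS, treated at 5, 10 and 25 μM for 24 and 48 h. Viability and death scored by trypan blue hemocytometer counting. Three independent experiments.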

The subject of data set [4] is MDA-MB-231. In words: Downregulation of SLUG gene expression in human MDA-MB-231 cells at 50 uM incubated for 48 hrs by qRT-PCR analysis. Type of data set: functional, cell-based. The method, boiled down: as §1
In data set [5] the test system is CAL-62. The experiment in a line: Inhibition of clonogenicity in human CAL-62 cells at 50 uM incubated for 24 to 48 hrs under hypoxia condition by crystal violet staining based assay. The class given is functional. The settings on record: time 24-48 hrs. The method, boiled down: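 CAL-62 cells at 80–90% confluence treated with 50 μM compound for 24 or 48 h, in normoxia or with 200 μM CoCl2 (hypoxia). 500 cells replated per 100 mm dish and grown about 7 days. Colonies fixed in 4% formaldehyde, stained with 0.5% crystal violet, and counted.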

In data set [6] the test system is MDA-MB-231. The experiment in a line: Induction of cell death in human MDA-MB-231 cells incubated for 48 hrs under hypoxia condition by trypan blue exclusion assay. The class given is functional, cell-based. The settings on record: MDA-MB-231, 48 h. In short, it runs like this:
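MDA-MB-231 cells treated at 1–50 μM for 48 h under 200 μM CoCl2 hypoxia. Dead cells scored by trypan blue on a hemocytometer, EC50 derived. Three independent experiments.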

In data set [7] the test system is MDA-MB-231. The experiment in a line: Downregulation of CA-IX expression in human MDA-MB-231 cells at 50 uM incubated for 48 hrs under hypoxia condition by Western blot analysis. The class given is functional, cell-based. The method, boiled down: (§3)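 CAL-62 or MDA-MB-231 cells made hypoxic with 200 μM CoCl2 for 24 h, then treated with 50 μM compound for 48 h with CoCl2 retained. Lysates (15 or 50 μg protein) immunoblotted for HIF-1α, EPAS-1 or CA-IX with ACTB, ECL detection. 3-TYP (1 μM) as control.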
On the technique in general: A western blot detects proteins with antibodies after separation by electrophoresis.

The subject of data set [8] is MDA-MB-231. In words: Inhibition of clonogenicity in human MDA-MB-231 cells incubated for 48 hrs under hypoxia condition by crystal violet staining based assay. The class given is functional, cell-based. The settings on record: MDA-MB-231, 48 h. In short, it runs like this: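 Dose range 1–50 μM for 48 h under CoCl2 (200 μM) hypoxia. 500 surviving cells replated and grown about 7 days (CAL-62) or 10 days (MDA-MB-231). Crystal violet colony counts used to derive IC50/EC50. Three independent experiments.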

The subject of data set [9] is MDA-MB-231. In words: Downregulation of ZEB1 gene expression in human MDA-MB-231 cells at 50 uM incubated for 48 hrs by qRT-PCR analysis. The class given is functional, cell-based. The method, boiled down: as §1
Data set [10] concerns MDA-MB-231. The experiment in a line: Inhibition of cell migration in human MDA-MB-231 cells at 50 uM incubated for 48 hrs by scratch assay. The class given is functional. The method, boiled down:
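Confluent MDA-MB-231 monolayer shifted to serum-depleted medium and scratched with a pipette tip. Treated with 50 μM compound for 48 h, DMSO as control. Migration imaged by phase contrast at two time points and quantified. Mean ± SEM of three independent experiments.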

Data set [11] relates to CAL-62. In words: Downregulation of CA-IX expression in human CAL-62 cells at 50 uM incubated for 48 hrs under hypoxia condition by Western blot analysis. Type of data set: functional, cell-based. The method, boiled down: as §3

Turning to `CCOC(=O)C1=CN(C(=O)c2ccc(OC)c(OC)c2)C=C(C(=O)OCC)C1c1ccccc1`, the result in the data set with MDA-MB-231 [1] was Active. Moreover, the result in [2] was inactive. Besides, the Activity was 158% in data set [3] and “Non-Toxic” with HaCaT.
Take `CCOC(=O)C1=CN(C(=O)c2cc(OC)cc(OC)c2)C=C(C(=O)OCC)C1c1ccccc1`: the result with MDA-MB-231 [1], in the data set with MDA-MB-231 [7], in the data set with MDA-MB-231 [9] and in the data set on CAL-62 [11] was Active. For the same molecule, the outcome (in the data set with MDA-MB-231 [4]; in [2]) was inactive. For the same molecule, the values for the inhibition at 50 µM in the data set on CAL-62 [5] and in the data set on MDA-MB-231 [10] were 68% and greater than 75%, respectively. For the same molecule, in the data set with MDA-MB-231 [6], the EC50 (as a rule, the concentration needed to bring the measured effect to its halfway point) turned out to be 10.7 µM. For the same molecule, the Activity in data set [3] amounted to 149%. Also, the IC50 (usually the point on the concentration scale where inhibition reaches its midpoint) in the data set on MDA-MB-231 [8] was 3.19 µM.
